These entries were drawn from the full list.
Apaf1 activ – activates human Apaf-1 apoptosome. AID 489031. activity change, negative = activation, % at 20 µM. actives 0.31% (n = 330,000). Apaf-1 apoptosome caspase-3 activation, DEVD-Rh110 fluorescence; active compounds read low;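 active = activity change at or below -40% at 20 µM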
Target sequence (O14727 whole entry, looked up): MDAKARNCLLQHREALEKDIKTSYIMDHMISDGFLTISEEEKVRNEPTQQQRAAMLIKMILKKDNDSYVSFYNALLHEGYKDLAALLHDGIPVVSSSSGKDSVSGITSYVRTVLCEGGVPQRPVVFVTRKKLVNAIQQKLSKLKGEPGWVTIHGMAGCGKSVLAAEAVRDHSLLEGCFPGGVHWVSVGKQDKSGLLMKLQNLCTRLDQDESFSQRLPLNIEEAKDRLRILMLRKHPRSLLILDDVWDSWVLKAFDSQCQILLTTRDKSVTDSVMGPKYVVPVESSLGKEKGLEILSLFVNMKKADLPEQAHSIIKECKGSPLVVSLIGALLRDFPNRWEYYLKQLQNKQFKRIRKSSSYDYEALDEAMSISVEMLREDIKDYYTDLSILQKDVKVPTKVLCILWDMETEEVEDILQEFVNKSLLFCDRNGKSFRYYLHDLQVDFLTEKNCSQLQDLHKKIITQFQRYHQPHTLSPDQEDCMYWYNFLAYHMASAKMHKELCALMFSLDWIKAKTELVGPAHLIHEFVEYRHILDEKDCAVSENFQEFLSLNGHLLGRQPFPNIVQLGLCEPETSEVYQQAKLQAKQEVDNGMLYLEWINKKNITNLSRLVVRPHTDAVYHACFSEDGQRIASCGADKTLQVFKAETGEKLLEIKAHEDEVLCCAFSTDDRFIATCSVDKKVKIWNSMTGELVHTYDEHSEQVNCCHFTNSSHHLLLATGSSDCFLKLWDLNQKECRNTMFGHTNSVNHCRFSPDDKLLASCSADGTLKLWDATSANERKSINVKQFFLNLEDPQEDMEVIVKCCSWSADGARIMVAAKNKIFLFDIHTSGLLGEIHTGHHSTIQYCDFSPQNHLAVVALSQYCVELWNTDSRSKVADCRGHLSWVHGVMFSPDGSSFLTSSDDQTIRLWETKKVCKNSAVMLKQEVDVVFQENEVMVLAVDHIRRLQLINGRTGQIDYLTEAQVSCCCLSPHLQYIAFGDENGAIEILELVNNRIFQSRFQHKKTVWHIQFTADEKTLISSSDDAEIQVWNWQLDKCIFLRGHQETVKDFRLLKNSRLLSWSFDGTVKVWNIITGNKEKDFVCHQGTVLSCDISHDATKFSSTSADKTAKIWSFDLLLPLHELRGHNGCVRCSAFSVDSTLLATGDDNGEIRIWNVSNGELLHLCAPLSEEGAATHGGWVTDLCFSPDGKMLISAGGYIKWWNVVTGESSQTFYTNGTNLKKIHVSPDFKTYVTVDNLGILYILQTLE
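Assay system – biochemical Apaf-1 apoptosome reconstitution · Medium – 20 mM HEPES buffer, pH 7.5, containing CHAPS and BSA · Incubation – 30 min preincubation, 50 min reaction, room temperature · Measured by – Caspase-3-released Rh110 fluorescence, 540 nm emission, 480 nm excitation · Read-out – Caspase-3 cleavage activity downstream of Apaf-1 activation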
Of the large screens only hits and unclear results are named; the others gave an inactive call.

CCc1nc(N2CCN(C(C)=O)CC2)c2c3c(sc2n1)CC(C(C)(C)C)CC3 (stereo not drawn)	none
Cc1ccc2[nH]c3c(c2c1)CN(C(=O)CN1CCN(c2cccc(C)c2C)CC1)CC3	none
CC(C)C[C@@H]1CN=C(N)N1C[C@@H]1CCCN1C[C@@H](C(C)C)N1C[C@@H](Cc2ccccc2)N(CCCC2CCCC2)C1=N	none
FC(F)(F)c1cc(CCN2CCNC[C@@H]2Cc2ccccc2)cc(C(F)(F)F)c1	none
CCN(Cc1ccccc1)S(=O)(=O)c1ccc(C(=O)N(CCCN(C)C)c2nc3cc(OC)ccc3s2)cc1	none
CCCOc1ccc(N)cc1N	none
C#CCOCCOCCOCCNc1nc(N2CCN(C(=O)[C@H]([C@@H](C)CC)n3cc(CCCCN)nn3)CC2)nc(N2CCN(C(=O)[C@H]([C@@H](C)CC)n3cc(CCCN=C(N)N)nn3)CC2)n1	none
CCCNC(=O)OC[C@H]1O[C@H](CCO/N=C(\C)CCN2CCc3nc(-c4ccccc4)c(-c4ccccc4)cc3C2)C=C[C@@H]1Oc1ccc(OC)cc1	none
C=C(C)C(=O)Nc1cccc(C2=NOC3(C2)C[C@@H](C(N)=O)N(C(=O)C2(C)CC2)C3)c1 (stereo partly drawn)	Apaf1 activ -295
N#Cc1c(N)n(CCNC(=O)c2cccs2)c2nc3ccccc3nc12	none
CC(=O)N1CCN(C(=S)Nc2ccc(SC(F)F)cc2)CC1	none
CCOC(=O)c1c(NC(=O)N/N=C/c2ccc(O)c(OC)c2)sc(C(C)=O)c1C	Apaf1 activ -63
CCC(C)[C@H]1CN=C(N)N1CCc1cc(C(F)(F)F)cc(C(F)(F)F)c1 (stereo partly drawn)	none
CCOc1ccc(OCCSc2ccc(S(=O)(=O)N3CCN(C)CC3)cn2)cc1	none
Cc1ccc(-c2cc(C(=O)O)c3cc(Br)ccc3n2)s1	none
COc1ccc(-c2sc3ccccc3c2-c2ccc(OCCN(C)C)cc2)cc1	none
COc1ccc(-c2cc(C(F)(F)F)n3ncc(C(=O)NCC4CCCO4)c3n2)cc1OC (stereo not drawn)	Apaf1 activ -496
CCCCN(CC)S(=O)(=O)c1ccc(C(=O)N(CCCN(C)C)c2nc3cc(C)cc(C)c3s2)cc1	none
COC(=O)c1ccccc1S(=O)(=O)N1CCC(C(=O)N2CCC2)CC1	none
CC(C)N1CCc2c(sc(NC(=O)c3cc(-c4cccs4)nc4ccccc34)c2C(N)=O)C1	none
CCn1cc(C(=O)OCC(=O)OC2CC(C)CCC2C(C)C)c(=O)c2ccc(C)nc21 (stereo not drawn)	none
Cn1c(C(=O)N2CCN(c3nc4ccccc4s3)CC2)cc2sccc21	none
COc1ccc2[nH]c3c(C)c4ccncc4c(C)c3c2c1	none
O=C(Nc1nc2c(Cl)cccc2s1)c1ccc([N+](=O)[O-])o1	Apaf1 activ -120
CCOC(=O)N=Nc1c2ccccc2c2nc3no[nH]c3nc12	none
COCCNC(=O)CN(c1cccc(OC)c1)S(=O)(=O)c1ccc(C)cc1	none
CC(=O)N(Cc1ccc(F)cc1)C1=C(NCCc2ccccc2)C(=O)c2ccccc2C1=O	none
Cc1ccc(NC2=C(NC(=O)c3ccccc3)C(=O)c3ccccc3C2=O)cc1Cl	none
O=C(O)c1ccc(N2C(=O)/C(=C/c3ccc(-c4ccc([N+](=O)[O-])cc4)o3)C=C2c2ccccc2)cc1	none
CCN1CCN(CCc2nc3cc(NC(=O)COc4ccccc4)ccc3n2C)CC1	none
CCOc1cc(/C=C(\C#N)C(=O)Nc2cccc(C(=O)O)c2)ccc1OCc1ccc(Br)cc1	Apaf1 activ -119
NC(=O)c1cc(N)ccc1N1CCCC1	none
CCc1ccc(NC(=O)[C@H](Cc2c[nH]c3ccccc23)NC(=O)[C@@H]2Cc3ccccc3CN2)cc1	none
CCOc1cc(CNc2ccc(N(C)C)cc2)cc(Br)c1OCC(=O)NC(C)(C)C	none
CCCCCN=C(N)N/N=C/c1c[nH]c2ccc(OC)cc12	none
CN(Cc1ccccn1)C(=O)c1ccc2nc(Cc3cccc(Cl)c3)oc2c1	Apaf1 activ -116
NC(=O)[C@H](Cc1cc2ccccc2s1)NC(=O)[C@@H]1CC2(CC(c3cccc(NC(=O)[C@@H]4CCC(=O)N4)c3)=NO2)CN1C(=O)/C=C/c1c(F)cccc1Cl (stereo partly drawn)	none
CCN(c1ccccc1)S(=O)(=O)c1ccc(Cl)c(NC(=O)Nc2ccc(Cl)cc2C#N)c1	none
CCCCCCCCCCCCCCCC[n+]1cccc(C(=O)N(CC)CC)c1	none
COc1ccccc1Oc1c(C)oc2c(CN3CCN(C)CC3)c(O)ccc2c1=O	Apaf1 activ -595
O=C1NC(Cc2ccc(O)cc2)c2nc3ccc(Cl)cc3c(=O)n2-c2ccc(Cl)cc21 (stereo not drawn)	Apaf1 activ -42
COc1cc(/C=N/NC(=O)c2ccncc2)ccc1O	none
S=c1[nH]c2cc(Cl)c3cccnc3c2o1	none
COc1ccc(CN(C)C(C)C(=O)Nc2ccc(S(=O)(=O)N3CCCC3)cc2)c(OC)c1OC (stereo not drawn)	Apaf1 activ -83
CC(C)N=c1cc2n(-c3ccc(Cl)cc3)c3ccccc3nc-2cc1Nc1ccc(Cl)cc1	none
Oc1ccc(Cl)cc1CNc1cccc2cccnc12	none
O=S(=O)(Nc1ccc(O)c2ccccc12)c1cccs1	none
CCN(C(=O)c1coc(=O)c(Br)c1)c1ccc2c(c1)OCO2	none
COc1ccc(C[C@H]2CN3C(=NC[C@@H]3Cc3ccccc3)N2CCNC(=O)c2ccc(C)c(Br)c2)cc1	none
CCN(CC)c1ccc(/C=C/c2nc3ccccc3s2)cc1	Apaf1 activ -305
CC1=NN(c2ccccc2)C(=O)/C1=C\c1ccc(Oc2ccc([N+](=O)[O-])cc2[N+](=O)[O-])cc1	none
CCCCc1ccc(Nc2nc(CCC)cc(=O)[nH]2)cc1	none
CN(C)CCC(c1ccc(Cl)cc1)c1ccccn1 (stereo not drawn)	none
Cc1noc(C)c1S(=O)(=O)N1CCN(C(c2ccccc2)c2ccc(Cl)cc2)CC1 (stereo not drawn)	Apaf1 activ -108
CC(=O)N(C)c1ccc(N=Cc2cc3c(cc2[N+](=O)[O-])OCO3)cc1	none
O=C1NCCCC2c3cc(O)c4ccccc4c3OC12N1CCCCC1 (stereo not drawn)	none
CC(=O)CC(c1ccccc1)c1c(O)c2ccccc2oc1=O (stereo not drawn)	none
COc1ccc(NC(=S)Nc2cccc3cnccc23)cc1	none
Cc1c(C#N)c(=O)oc2ccc3ccccc3c12	Apaf1 activ -97
CC(=O)Nc1c(S(=O)(=O)c2ccccc2)c2nc3ccccc3nc2n1Cc1ccccc1	none
CC(C(=O)NC(=O)NC1CCCCC1)N(C)CC(=O)Nc1ccc(F)c(F)c1F (stereo not drawn)	none
Cc1ccc2c(c1)c(=O)c1c3n2CCN(C(=O)CCl)C3CC1 (stereo not drawn)	none
CCOC(=O)C1CCCN(C(=O)c2cccc(S(=O)(=O)N(C)c3c(C)n(C)n(-c4ccccc4)c3=O)c2)C1 (stereo not drawn)	none
CCCOc1ccc(C2C(C(=O)c3ccco3)=C(O)C(=O)N2CCN2CCOCC2)cc1OC (stereo not drawn)	Apaf1 activ -492

Screens deposited in PubChem BioAssay by Sanford-Burnham Center for Chemical Genomics.
